Results published in ChEMBL document CHEMBL1268932, “Discovery and SAR of a series of 4,6-diamino-1,3,5-triazin-2-ol as novel non-nucleoside reverse transcriptase inhibitors of HIV-1” (Bioorg Med Chem Lett, 2010).

Experiments:
[1] = AUC in rat at 4 mg/kg, po or 2 mg/kg, iv; type: ADME, organism-based; details: plasma
Summary of the method: (§1)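 Rats dosed orally at 4 mg/kg and intravenously at 2 mg/kg. Plasma parameters were Cmax and AUC, plus t1/2, Vdss and clearance after the IV dose. Apparent oral bioavailability was derived from both routes.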

[2] = test system: Human immunodeficiency virus 1; test: Antiviral activity against wild type HIV1 assessed as inhibition of virus-induced cytopathic effect by cell based assay; type: functional, organism-based
Summary of the method: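 Cell-based cytoprotection assay. The endpoint is EC50, the concentration giving 50% inhibition of the virus-induced cytopathic effect. Virus and cells were either HIV-1RF in CEM-SS cells or HIV-1IIIB in MT-4 cells.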

[3] = test system: Human immunodeficiency virus 1; test: Antiviral activity against HIV1 NL4-3 containing reverse transcriptase Y181C mutation infected in human CEM-SS cells assessed as inhibition of virus-induced cytopathic effect; type: functional, organism-based; details: Human immunodeficiency virus 1, NL4-3, CEM-SS
[4] = Cmax in rat at 4 mg/kg, po; type: ADME, organism-based; design: dose 4 mg/kg, route oral; details: in vivo; summary of the method: as §1
[5] = target: Human immunodeficiency virus type 1 reverse transcriptase (Human immunodeficiency virus 1, UniProt Q72547, L100I); test: Inhibition of HIV1 reverse transcriptase L100I mutant
[6] = Toxicity in human CEM-SS cells; type: cell-based; details: read-out: TC50 (the source's name)
[7] = Half life in rat at 2 mg/kg, iv; type: ADME, organism-based; design: dose 2 mg/kg, route intravenous; details: in vivo; summary of the method: as §1
[8] = test system: Human immunodeficiency virus 1; test: Antiviral activity against HIV1 NL4-3 containing reverse transcriptase K103N mutation infected in human CEM-SS cells assessed as inhibition of virus-induced cytopathic effect; type: functional, organism-based; details: Human immunodeficiency virus 1, NL4-3, CEM-SS
[9] = Volume of distribution at steady state in rat at 4 mg/kg, po or 2 mg/kg, iv; type: ADME, organism-based; details: in vivo, read-out: Vdss; summary of the method: as §1
[10] = Oral bioavailability in rat at 4 mg/kg, po; type: ADME, organism-based; details: in vivo; summary of the method: as §1
[11] = target: Human immunodeficiency virus type 1 reverse transcriptase (Human immunodeficiency virus 1, UniProt Q72547, Y188L); test: Inhibition of HIV1 reverse transcriptase Y188L mutant
[12] = test system: Human immunodeficiency virus 1; test: Antiviral activity against wild type HIV1 NL4-3 infected in human CEM-SS cells assessed as inhibition of virus-induced cytopathic effect; type: functional, organism-based; details: Human immunodeficiency virus 1, NL4-3, CEM-SS
[13] = Clearance in rat at 4 mg/kg, po or 2 mg/kg, iv; type: ADME, organism-based; details: in vivo; summary of the method: as §1
[14] = target: Human immunodeficiency virus type 1 reverse transcriptase (Human immunodeficiency virus 1, UniProt Q72547, V106A); test: Inhibition of HIV1 reverse transcriptase V106A mutant
[15] = target: Human immunodeficiency virus type 1 reverse transcriptase (Human immunodeficiency virus 1, UniProt Q72547); test: Inhibition of wild type HIV1 reverse transcriptase

Structure (SMILES)	EC50 [2] [nM]	IC50 [15] [µM]	also measured
CN(Cc1ccc2occc2c1)c1nc(O)nc(Nc2c(F)cccc2-c2ccccc2)n1	5	0.008	AUC [1]: 12.5 µM·h; EC50 [3]: 100 nM; Cmax [4]: 3.8 µM; IC50 [5]: 47 nM; CC50 [6]: > 1000 nM; half-life [7]: 87 min; EC50 [8]: > 1000 nM; Vd [9]: 0.35 L/kg; bioavailability [10]: 38%; IC50 [11]: 6.1 µM; EC50 [12]: 6 nM; clearance [13]: 5.17 mL/min/kg; IC50 [14]: 9.1 µM
CN(Cc1ccc2occc2c1)c1nc(O)nc(Nc2c(F)cc(F)cc2-c2ccccc2)n1	10	0.07	–
Cc1cccc(-c2ccoc2)c1Nc1nc(O)nc(N(C)Cc2ccc3occc3c2)n1	7	0.08	–
Cc1cccc(-c2ccccc2)c1Nc1nc(O)nc(N(C)Cc2ccc3c(c2)CCO3)n1	3	0.055	AUC [1]: 15.6 µM·h; EC50 [3]: 200 nM; Cmax [4]: 6.1 µM; IC50 [5]: 70 nM; CC50 [6]: > 1000 nM; half-life [7]: 84 min; EC50 [8]: > 1000 nM; Vd [9]: 0.32 L/kg; bioavailability [10]: 44%; IC50 [11]: 9.5 µM; EC50 [12]: 6 nM; clearance [13]: 4.5 mL/min/kg; IC50 [14]: 36.7 µM
Cc1cccc(-c2ccccc2)c1Nc1nc(O)nc(N(C)Cc2ccc3c(c2)OCO3)n1	130	0.09	–
Cc1cccc(-c2ccccc2)c1Oc1nc(O)nc(NCc2ccc3occc3c2)n1	12600	9.7	–
Cc1cccc(-c2ccccc2)c1Nc1nc(O)nc(OCc2ccc3occc3c2)n1	4000	23.6	–
Cc1cccc(-c2ccccc2)c1Oc1nc(N)nc(NCc2ccc3occc3c2)n1	> 50000	> 100	–
Fc1cccc(-c2ccccc2)c1Nc1nc(Cl)nc(NCc2ccc3occc3c2)n1	–	> 100	–
COc1nc(NCc2ccc3occc3c2)nc(Nc2c(C)cccc2-c2ccccc2)n1	3000	2.57	–
Oc1nc(NCc2ccc3cc[nH]c3c2)nc(Nc2ccccc2-c2ccccc2)n1	7200	3.5	–
Oc1nc(NCc2ccc3cc[nH]c3c2)nc(Nc2cccc(Br)c2)n1	> 10000	40	–
Oc1nc(NCc2ccc3cc[nH]c3c2)nc(Nc2cccc(Oc3ccccc3)c2)n1	> 10000	> 100	–
Cc1cccc(-c2ccccc2)c1Nc1nc(O)nc(NCc2ccc3cc[nH]c3c2)n1	900	0.5	–
CC(C)(Nc1nc(O)nc(Nc2c(F)cccc2-c2ccccc2)n1)c1ccc2c(c1)OCO2	–	> 100	–
Cc1cccc(-c2ccccc2)c1Nc1nc(O)nc(NCc2ccc3c(ccn3S(C)(=O)=O)c2)n1	> 10000	> 100	–
Cc1cccc(-c2ccccc2)c1Nc1nc(O)nc(NCc2ccc3c(c2)OCCCO3)n1	2800	4.4	–
Cc1cccc(-c2ccccc2)c1Nc1nc(O)nc(NCc2ccc3occc3c2)n1	200	0.07	–
Oc1nc(NCc2ccc3occc3c2)nc(Nc2c(F)cccc2-c2ccccc2)n1	400	0.09	–
Cc1cccc(-c2ccccc2)c1N(C)c1nc(O)nc(NCc2ccc3occc3c2)n1	1500	5.1	–
CN(Cc1ccc2occc2c1)c1nc(O)nc(Nc2ccccc2N2CCOCC2)n1	–	4.1	–
CCN(Cc1ccc2occc2c1)c1nc(O)nc(Nc2c(F)cccc2-c2ccccc2)n1	–	> 100	–
Cc1cccc(-c2ccccc2)c1Nc1nc(O)nc(N(C)Cc2ccc3occc3c2)n1	120	0.083	–
O=C1Nc2ccc(Cl)cc2[C@@](C#CC2CC2)(C(F)(F)F)O1 [EFAVIRENZ]	–	–	EC50 [3]: 5 nM; CC50 [6]: > 1000 nM; EC50 [8]: > 1000 nM
Cc1ccnc2c1NC(=O)c1cccnc1N2C1CC1 [NEVIRAPINE]	–	–	EC50 [3]: > 1000 nM; CC50 [6]: > 1000 nM; EC50 [8]: > 1000 nM; EC50 [12]: 200 nM
